A1 inh: inhibitors of the anti-apoptotic protein A1, read as caspase activation. MEF A1-2A-BIM cells, Caspase-Glo 3/7 luminescence, 3 h; percent of clofoctol response, vehicle zero. caspase activation, % (no concentration beside the values). hit rate 0.066% among 330,000;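 active means over half of replicate activation scores above 10%, or exactly half above 10 with the replicate mean above 10; inconclusive means replicate mean below 10 yet half the replicates above 10; inactive means over half of replicates below 10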
SR-BI DiI-HDL act: enhances SR-BI lipid uptake from DiI-HDL; CHO ldlA[mSR-BI] cells, DiI-HDL uptake fluorescence, 3 h; 100 = double the neutral-control signal; activation, % at 12.5 µM; hit rate 0.096% among 320,000; AID 504775;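 active means mean replicate activation of at least 60% and every replicate at or above 60%; inconclusive means mean or all-replicate condition met, but not both; inactive means mean below 60% and not all replicates reaching 60%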
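Test system: SR-BI-overexpressing, LDLR-lacking CHO cells; Also added: labelled HDL, 10 µg/mL; Measured by: bottom-read cell fluorescence after medium removal, ex 550/em 595 nm; Timing: 3 h uptake period with compound, 37 °C; Buffer or medium: F12, 0.5% BSA, 25 mM HEPES; Doses: single compound concentration, delivered by pin transfer.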
H9c2 TAG inh: inhibitors of triacylglycerol accumulation | inhibition, % at 12.5 µM | H9c2 cells, Nile Red lipid (TAG) fluorescence; cells loaded with 200 µM oleic acid | hit rate 0.66% among 230,000;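 active means pattern-corrected inhibition of lipid staining of at least 50% with the nuclear-stain viability signal not falling by more than 50%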
SR-BI DiI inh: mouse SR-BI HDL lipid transfer inhibition; ldlA[mSR-BI] CHO cells, DiI-HDL uptake fluorescence, 3 h; Q61009; inhibition, % at 12.5 µM; hit rate 0.96% among 320,000;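 active means mean replicate inhibition of at least 70% and a set share of replicates each scoring 70 or more; inconclusive means meets just one of the two criteria; inactive means fails both criteria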
Target sequence (Q61009 whole entry, looked up): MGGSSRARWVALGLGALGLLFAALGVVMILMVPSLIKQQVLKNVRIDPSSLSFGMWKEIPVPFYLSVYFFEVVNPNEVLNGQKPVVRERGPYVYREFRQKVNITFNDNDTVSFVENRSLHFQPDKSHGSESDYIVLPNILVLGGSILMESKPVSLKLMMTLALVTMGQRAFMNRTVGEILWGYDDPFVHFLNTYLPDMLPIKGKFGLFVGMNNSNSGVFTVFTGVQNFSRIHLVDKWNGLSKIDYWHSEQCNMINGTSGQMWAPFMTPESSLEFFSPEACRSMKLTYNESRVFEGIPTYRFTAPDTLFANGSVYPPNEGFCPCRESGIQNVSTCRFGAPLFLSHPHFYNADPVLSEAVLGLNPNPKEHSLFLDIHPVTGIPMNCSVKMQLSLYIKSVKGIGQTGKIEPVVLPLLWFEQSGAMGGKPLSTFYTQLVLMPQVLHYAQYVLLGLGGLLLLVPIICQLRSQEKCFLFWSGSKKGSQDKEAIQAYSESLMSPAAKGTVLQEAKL
Vif imaging: HIV Vif inhibition. HEK293T cells, Vif self-association by quenched fluorescence, imaging, 24 h. inhibition, % at 7.49 µM. hit rate 0.35% among 340,000; in the data active means inhibition above about 50%, passing the limit was not always enough; inconclusive means no clear call, values can overlap the other calls; inactive means below about 31%
DiI quencher: quenches DiI-HDL fluorescence, an SR-BI assay artifact. shares compounds with SR-BI DiI inh. cell-free DiI-HDL fluorescence quenching, 30 min. AC50, µM (series often up to 35 µM). hit rate 20% among 470;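 active means quenching, a falling signal, with AC50 below a set limit tied to the top valid dose, actives reach about 32 µM in these data; inconclusive means no clear call, values can overlap the other calls; inactive means rising signal, and the rest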
Large screens that a line does not name were inactive (follow-up assays come after a bar, where shown). Most compounds without a hit are left out; they make up all but 1.6% or so of the library.

CCCn1c(=O)[nH]c(=O)c2c1nc(-c1ccc(OC(F)(F)C(F)C(F)(F)F)cc1)n2CCOC (configuration not stated)	SR-BI DiI inh 75 | DiI quencher inactive
C[C@H](CO)N1C[C@H](C)[C@H](CN(C)C(=O)c2ccccc2)OCc2ccccc2-c2c(n(C)c3ccccc23)C1=O	none (no result: A1 inh, SR-BI DiI-HDL act, SR-BI DiI inh)
O=C(NC1=NCCS1)c1ccc(Cl)c(S(=O)(=O)N2CCCCCC2)c1	none
CCN1CCN(c2nc3c(c(=O)[nH]c(=O)n3C)n2CCSc2nc3ccccc3s2)CC1	none
CCCCN(Cc1ccccc1)c1ncnc2nc[nH]c12	SR-BI DiI inh 74 | DiI quencher inactive
O=C(O)c1ccc(N/N=C/c2ccc(-c3ccccc3Cl)o2)cc1	H9c2 TAG inh 68
O=C(OCC(=O)N1N=C(c2ccc(Cl)cc2)CC1c1ccco1)c1cccnc1 (configuration not stated)	none
O=C(NC(=S)NNC(=O)c1ccccc1O)c1cccnc1	SR-BI DiI inh 124
Cc1cc(=O)oc2cc(OCC(=O)N3CCN(C(=O)C4COc5ccccc5O4)CC3)ccc12 (configuration not stated)	SR-BI DiI inh 87.8 (no result: H9c2 TAG inh)
Cn1c(=O)c(=O)n(C)c2cc(S(=O)(=O)N3CC(=O)N(CCc4ccccc4)C(=O)C3)ccc21	none (no result: SR-BI DiI-HDL act, SR-BI DiI inh)
COc1ccc(OCCSc2nnc(-c3cccnc3)n2N)cc1	SR-BI DiI inh 106 (no result: H9c2 TAG inh) | DiI quencher inactive
Nc1nnc(CSCc2cccc(Br)c2)s1	none (no result: SR-BI DiI-HDL act, SR-BI DiI inh)
Cc1cc(C)cc(N2CN=C3SCC(=O)N3C2)c1	SR-BI DiI inh inconclusive (no result: H9c2 TAG inh) | DiI quencher inactive
COc1ccc(COC(=O)c2ccc(Br)c(S(=O)(=O)N3CCOCC3)c2)cc1F	SR-BI DiI inh 74 | DiI quencher inactive
O=C(Nc1ncc(Cc2cccc(C(F)(F)F)c2)s1)c1ccc(-c2cccc([N+](=O)[O-])c2)o1	none (no result: H9c2 TAG inh) | DiI quencher inactive
CC(C)[C@H](NC(=O)c1ccco1)C(=O)OCC(=O)c1ccc2c(c1)NC(=O)CO2	none | DiI quencher inactive
O=C(Nc1cnccn1)Nc1cccc(Cl)c1Cl	none
Cc1nn(-c2ccccc2)c(N2CCCC2)c1/C=N/Nc1ccc(S(N)(=O)=O)cc1[N+](=O)[O-]	SR-BI DiI inh 80.4 (no result: H9c2 TAG inh)
Cc1nn(-c2ccccc2)c(C)c1/C=N/NC(=O)CSc1nnc(SCc2cccc3ccccc23)s1	SR-BI DiI inh 73 (no result: H9c2 TAG inh)
CC(O)(c1ccccc1)c1nc(-c2cccc(C(F)(F)F)c2)cs1 (configuration not stated)	none (no result: A1 inh, SR-BI DiI-HDL act, SR-BI DiI inh, Vif imaging)
CNC(=S)N1C2CCCC1CC(NC(=O)c1ccc(F)cc1)C2 (configuration not stated)	none (no result: H9c2 TAG inh)
CCOC(=O)c1cc(-c2ccc(OC)cc2)nc2c1c(C)nn2CCC#N	SR-BI DiI inh 74 (no result: H9c2 TAG inh)
CCOC(=O)N1CCN(CC(O)COC2CC(C)CCC2C(C)C)CC1 (configuration not stated)	SR-BI DiI inh 78 | DiI quencher inactive
COc1cc(/C=C(\C#N)C(=O)NC2CCCCC2)ccc1OCc1ccc(C(=O)O)cc1	none
COc1ccc(-c2oc3ccccc3c2C#Cc2cncn2C)cc1	SR-BI DiI inh 78.9
COc1ccccc1C(=O)NCCn1cc(SCC(=O)Nc2nnc(C)s2)c2ccccc21	none | DiI quencher inactive
O=C(NCCn1cc(SCc2ccccc2)c2ccccc21)c1c(F)cccc1F	SR-BI DiI inh inconclusive | DiI quencher inactive
O=C1CCC/C(=N/NC(=O)c2cc(NS(=O)(=O)c3cccs3)cc(NS(=O)(=O)c3cccs3)c2)C1	none (no result: SR-BI DiI-HDL act, SR-BI DiI inh)
COc1cc2sc(-c3ccc(S(C)(=O)=O)cc3)c(C#CCO)c2cc1OC	none
Cc1cccc(C)c1NC(=O)c1ccc(OCc2c(C)noc2C)cc1	none
CCCNC(=O)c1ccc(N2CCC3(CC2)CC(c2cccc(Br)c2)=NO3)c([N+](=O)[O-])c1	none
COc1cc(/C=N/NC(=O)Cc2csc(C)n2)ccc1OCC(C)C	SR-BI DiI inh 82 | DiI quencher inactive
Cc1ccc(Nc2nc(N/N=C/c3c[nH]c4ccccc34)nc(N3CCOCC3)n2)cc1	SR-BI DiI inh 110 (no result: H9c2 TAG inh)
NNC(=O)c1cc(-c2cccs2)nc2ccccc12	none (no result: SR-BI DiI-HDL act, SR-BI DiI inh)
COCCNC(=O)NC1(C(F)(F)F)Oc2ccc(Cl)cc2O1 (configuration not stated)	none
O=C(Nc1cccc(NC(=O)c2ccccc2Cl)c1)c1ccc(F)cc1	SR-BI DiI inh 79 (no result: H9c2 TAG inh) | DiI quencher inactive
Cc1ccc(C)c(N2N=C(C(=O)OCC(=O)N(C)c3ccccc3)CCC2=O)c1	none (no result: A1 inh)
CCOC(=O)C1CCCN(C(=O)c2cc(COc3ccc(C)nc3)on2)C1 (configuration not stated)	none | DiI quencher inactive
CCOc1ccc(NC(=O)CN(C)C(=O)c2cc([N+](=O)[O-])ccc2Sc2ccccc2)cc1OCC	SR-BI DiI inh 77 (no result: A1 inh)
O=C1[C@@H]2Cc3c([nH]c4ccccc34)C(c3cccc([N+](=O)[O-])c3)N2C(=O)CN1CCCO (some centres not stated)	SR-BI DiI inh 82 (no result: H9c2 TAG inh) | DiI quencher inactive
COc1ccc(-c2sc3ccccc3c2-c2ccc(OCCN(C)C)cc2)cc1	H9c2 TAG inh 63
Cc1cccc(C)c1-n1nnnc1SCc1nc(N)nc(N(C)C)n1	Vif imaging 128.7 (no result: A1 inh, SR-BI DiI-HDL act, SR-BI DiI inh)
CC(c1nc2ccccc2n1Cc1ccccc1)N1CCCCC1 (configuration not stated)	none (no result: H9c2 TAG inh)
CCC1N=C(SC)NC(C)=C1C(=O)c1ccccc1 (configuration not stated)	none
COc1ccc(-c2sc3ccc(OC)cc3c2-c2ccc(OC)nc2)cc1	SR-BI DiI inh 75
COCCCNc1nc2c(-c3ccc(C)cc3)nnn2c2ccccc12	none (no result: H9c2 TAG inh)
COCCCNc1nc2c(-c3cccc(C)c3)nnn2c2ccccc12	SR-BI DiI inh 103 | DiI quencher inactive
COc1ccc(S(=O)(=O)N2CCC(C(=O)NN3CCCCC3)CC2)cc1OC	none | DiI quencher inactive
CN(C)c1ccc2c(c1[N+](=O)[O-])Cc1ccccc1-2	none (no result: A1 inh)
Cc1cc(C)c2c(=O)n3c(nc2c1)C(Cc1ccc(O)cc1)NC(=O)c1cc2ccccc2cc1-3 (configuration not stated)	none (no result: A1 inh, SR-BI DiI-HDL act, SR-BI DiI inh, Vif imaging)
NC(=O)c1nsc(C(=O)N(c2cccc(F)c2)C(C(=O)NC2CCCC2)c2ccco2)c1N (configuration not stated)	none (no result: H9c2 TAG inh)
CC(O)C(NS(=O)(=O)c1ccc2ccccc2c1)C(=O)OCC(=O)Nc1ccccc1OC(F)F (configuration not stated)	none (no result: A1 inh)
CCCCCc1c(C)nc(Nc2ccc(F)cc2)[nH]c1=O	none (no result: H9c2 TAG inh)
COc1cc(/C=C\C(=O)NCc2ccc3c(c2)cc(C)n3C)cc(OC)c1OC	SR-BI DiI inh 78 (no result: A1 inh) | DiI quencher inactive
CCOC(=O)/C(=N\Nc1ccc(OC)cc1)c1csc(Nc2ccccc2)n1	SR-BI DiI inh 99 (no result: H9c2 TAG inh)

Screening results as filed in PubChem.
